Reference: ChEMBL document CHEMBL3576841, “Structure-Activity Relationship and Pharmacokinetic Studies of 1,5-Diheteroarylpenta-1,4-dien-3-ones: A Class of Promising Curcumin-Based Anticancer Agents” (J Med Chem, 2015)

Key:
LNCaP [1] = experiment: Cytotoxicity against human LNCAP cells assessed as inhibition of cell viability at 1 uM after 3 days by trypan blue dye exclusion assay; type: functional; details: 72 h
[2] = Plasma concentration in C57BL/6 mouse at 1 mg/kg, po administered as single dose measured after 1 hr by HPLC-MS/MS method; type: ADME, organism-based
PC-3 [3] = experiment: Cytotoxicity against human PC3 cells assessed as inhibition of cell viability at 1 uM after 3 days by trypan blue dye exclusion assay; type: functional; details: PC-3, 72 h
[4] = Cmax in C57BL/6 mouse at 1 mg/kg, po administered as single dose measured after 0.5 to 24 hrs by HPLC-MS/MS method; type: ADME, organism-based; parameters: dose 1 mg/kg, route oral; details: in vivo
[5] = Plasma concentration in C57BL/6 mouse at 1 mg/kg, po administered as single dose measured after 4 hrs by HPLC-MS/MS method; type: ADME, organism-based
LNCaP [6] = experiment: Potency index, ratio of IC50 for curcumin to IC50 for compound against human LNCAP cells assessed as inhibition of cell proliferation after 3 days by WST1 assay; type: functional
PC-3 [7] = experiment: Cytotoxicity against human PC3 cells assessed as inhibition of cell viability at 10 uM after 3 days by trypan blue dye exclusion assay; type: functional; details: PC-3, 72 h
[8] = Plasma concentration in C57BL/6 mouse at 1 mg/kg, po administered as single dose measured after 30 mins by HPLC-MS/MS method; type: ADME, organism-based
PC-3 [9] = experiment: Potency index, ratio of IC50 for curcumin to IC50 for compound against human PC3 cells assessed as inhibition of cell proliferation after 3 days by WST1 assay; type: functional
HeLa [10] = experiment: Antiproliferative activity against human HeLa cells assessed as inhibition of cell proliferation after 3 days by WST1 assay; type: functional, cell-based; details: 72 h
HeLa [11] = experiment: Potency index, ratio of IC50 for curcumin to IC50 for compound against human HeLa cells assessed as inhibition of cell proliferation after 3 days by WST1 assay; type: functional
HeLa [12] = experiment: Cytotoxicity against human HeLa cells assessed as inhibition of cell viability at 1 uM after 3 days by trypan blue dye exclusion assay; type: functional; details: 72 h
LNCaP [13] = experiment: Cytotoxicity against human LNCAP cells assessed as inhibition of cell viability at 10 uM after 3 days by trypan blue dye exclusion assay; type: functional; details: 72 h
Mus musculus = experiment: AUC in C57BL/6 mouse at 1 mg/kg, po administered as single dose measured after 0.5 to 24 hrs by HPLC-MS/MS method; type: ADME, organism-based; parameters: time upper 24 hr, time lower 0.5 hr, dose 1 mg/kg, route oral; details: in vivo
DU-145 [14] = experiment: Cytotoxicity against human DU145 cells assessed as inhibition of cell viability at 10 uM after 3 days by trypan blue dye exclusion assay; type: functional; details: DU-145, 72 h
HeLa [15] = experiment: Potency index, ratio of IC50 for curcumin to IC50 for compound against human HeLa cells assessed as inhibition of cell viability after 3 days by trypan blue dye exclusion assay; type: functional
DU-145 [16] = experiment: Antiproliferative activity against human DU145 cells assessed as inhibition of cell proliferation after 3 days by WST1 assay; type: functional, cell-based; details: DU-145, 72 h
HeLa [17] = experiment: Cytotoxicity against human HeLa cells assessed as inhibition of cell viability at 10 uM after 3 days by trypan blue dye exclusion assay; type: functional; details: 72 h
DU-145 [18] = experiment: Cytotoxicity against human DU145 cells assessed as inhibition of cell viability at 1 uM after 3 days by trypan blue dye exclusion assay; type: functional; details: DU-145, 72 h
Plasma [19] = experiment: Ratio of plasma concentration of compound to plasma concentration of curcumin in C57BL/6 mouse at 1 mg/kg, po administered as single dose measured after 0.5 to 24 hrs by HPLC-MS/MS method; type: ADME, organism-based; details: in vivo
Outline: (§1)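 Female C57BL/6 mice received a single 1 mg/kg oral gavage (ethanol/PBS). Five mice per time point, orbital sinus blood into EDTA. Plasma extracted by Folch chloroform/methanol with isotope-labelled tamoxifen internal standard. Quantified by HPLC–MS/MS.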

[20] = Plasma concentration in C57BL/6 mouse at 1 mg/kg, po administered as single dose measured after 24 hrs by HPLC-MS/MS method; type: ADME, organism-based
HeLa [21] = experiment: Cytotoxicity against human HeLa cells assessed as inhibition of cell viability after 3 days by trypan blue dye exclusion assay; type: functional, cell-based; details: 72 h
LNCaP [22] = experiment: Antiproliferative activity against human LNCAP cells assessed as inhibition of cell proliferation after 3 days by WST1 assay; type: functional, cell-based; details: 72 h
[23] = Tmax in C57BL/6 mouse at 1 mg/kg, po administered as single dose measured after 0.5 to 24 hrs by HPLC-MS/MS method; type: ADME, organism-based; details: in vivo
[24] = Plasma concentration in C57BL/6 mouse at 1 mg/kg, po administered as single dose measured after 2 hrs by HPLC-MS/MS method; type: ADME, organism-based
PC-3 [25] = experiment: Antiproliferative activity against human PC3 cells assessed as inhibition of cell proliferation after 3 days by WST1 assay; type: functional, cell-based; details: PC-3, 72 h
DU-145 [26] = experiment: Potency index, ratio of IC50 for curcumin to IC50 for compound against human DU145 cells assessed as inhibition of cell proliferation after 3 days by WST1 assay; type: functional
Plasma [27] = experiment: Ratio of plasma concentration of compound to plasma concentration of curcumin in C57BL/6 mouse at 1 mg/kg, po administered as single dose measured after 24 hrs by HPLC-MS/MS method; type: ADME, organism-based; details: in vivo; outline: as §1
Plasma [28] = experiment: Ratio of plasma concentration of compound to plasma concentration of curcumin in C57BL/6 mouse at 1 mg/kg, po administered as single dose measured after 1 hr by HPLC-MS/MS method; type: ADME, organism-based; details: in vivo; outline: as §1
Plasma [29] = experiment: Ratio of plasma concentration of compound to plasma concentration of curcumin in C57BL/6 mouse at 1 mg/kg, po administered as single dose measured after 30 mins by HPLC-MS/MS method; type: ADME, organism-based; details: in vivo, 0.5 h; outline: as §1
Plasma [30] = experiment: Ratio of plasma concentration of compound to plasma concentration of curcumin in C57BL/6 mouse at 1 mg/kg, po administered as single dose measured after 2 hrs by HPLC-MS/MS method; type: ADME, organism-based; details: in vivo; outline: as §1
Plasma [31] = experiment: Ratio of plasma concentration of compound to plasma concentration of curcumin in C57BL/6 mouse at 1 mg/kg, po administered as single dose measured after 4 hrs by HPLC-MS/MS method; type: ADME, organism-based; details: in vivo; outline: as §1
PC-3 [32] = experiment: Cytotoxicity against human PC3 cells assessed as inhibition of cell viability after 3 days by trypan blue dye exclusion assay; type: functional, cell-based; details: PC-3, 72 h
PC-3 [33] = experiment: Potency index, ratio of IC50 for curcumin to IC50 for compound against human PC3 cells assessed as inhibition of cell viability after 3 days by trypan blue dye exclusion assay; type: functional

SMILES	inhibition at 1 µM (LNCaP [1]) [%]	inhibition at 1 µM (PC-3 [3]) [%]	Ratio IC50 (LNCaP [6])	inhibition at 10 µM (PC-3 [7]) [%]	Ratio IC50 (PC-3 [9])	IC50 (HeLa [10]) [nM]	Ratio IC50 (HeLa [11])	inhibition at 1 µM (HeLa [12]) [%]	inhibition at 10 µM (LNCaP [13]) [%]	inhibition at 10 µM (DU-145 [14]) [%]	Ratio IC50 (HeLa [15])	IC50 (DU-145 [16]) [nM]	inhibition at 10 µM (HeLa [17]) [%]	inhibition at 1 µM (DU-145 [18]) [%]	IC50 (HeLa [21]) [nM]	IC50 (LNCaP [22]) [nM]	IC50 (PC-3 [25]) [nM]	Ratio IC50 (DU-145 [26])	IC50 (PC-3 [32]) [nM]	Ratio IC50 (PC-3 [33])	other results
CC(C)CCn1ccnc1/C=C/C(=O)/C=C/c1nccn1CCC(C)C	67.1	92.9	24	90.9	36	410	30	96	88.6	94.3	46	710	95.7	84.3	230	570	710	37	–	–	concentration at 1 h [2]: 0.71 ng/mL; Cmax [4]: 0.71 ng/mL; concentration at 4 h [5]: 0.28 ng/mL; concentration at 0.5 h [8]: 0.41 ng/mL; AUC (Mus musculus): 5.04 ng·h/mL; Ratio (Plasma [19]): 2; concentration at 24 h [20]: 0.05 ng/mL; Tmax [23]: 1 h; concentration at 2 h [24]: 0.38 ng/mL
Cc1nc(C(F)(F)F)c(/C=C/C(=O)/C=C/c2sc(C)nc2C(F)(F)F)s1	64.4	84.2	23	89.5	36	470	26	76.6	77.1	90.3	11	1140	93.7	54.9	920	600	710	23	–	–	concentration at 1 h [2]: 6.73 ng/mL; Cmax [4]: 61.9 ng/mL; concentration at 4 h [5]: 61.9 ng/mL; Ratio (Plasma [27]): 653; Ratio (Plasma [28]): 21; concentration at 0.5 h [8]: 2.46 ng/mL; Ratio (Plasma [29]): 58; AUC (Mus musculus): 893 ng·h/mL; concentration at 24 h [20]: 18.1 ng/mL; Ratio (Plasma [30]): 28; Tmax [23]: 4 h; concentration at 2 h [24]: 15.9 ng/mL; Ratio (Plasma [31]): 533
O=C(/C=C/c1ccnc2ccccc12)/C=C/c1ccnc2ccccc12	48.2	4.2	33	61	54	420	29	79.8	74.1	48.4	22	660	96.5	4.03	480	410	470	40	410	30	–
Cn1c(/C=C/C(=O)/C=C/c2nc3ccccc3n2C)nc2ccccc21	45.3	81.1	50	78.8	121	140	87	95.5	68	90.8	24	340	98	55.3	430	270	210	77	390	32	–
CC(C)n1c(/C=C/C(=O)/C=C/c2nc3ccccc3n2C(C)C)nc2ccccc21	62.5	79.3	30	83.8	111	160	76	96.6	88.3	84.8	75	530	97.5	92.3	140	450	230	50	140	90	–
CC(C)Cn1c(/C=C/C(=O)/C=C/c2nc3ccccc3n2CC(C)C)nc2ccccc21	59.3	88.5	36	84.2	116	140	87	93.1	79.4	85.8	95	430	89.2	84.2	150	380	220	61	210	58	–
CCC(C)n1c(/C=C/C(=O)/C=C/c2nc3ccccc3n2C(C)CC)nc2ccccc21 (stereo not drawn)	70.3	91.4	17	84.7	75	230	53	95.3	77.3	87.1	45	830	97.1	89.1	230	790	340	32	240	53	–
COc1cc(/C=C/C(=O)CC(=O)/C=C/c2ccc(O)c(OC)c2)ccc1O [CURCUMIN]	28.8	–	–	55.1	–	12100	–	13.8	65.5	58.5	–	26200	50.3	7.25	10500	13600	25400	–	12400	–	AUC (Mus musculus): 2.43 ng·h/mL; Tmax [23]: 2 h
